Source: the EternaBench riboswitch data

System: MS2 coat protein
Test: apparent Kd, MS2 coat protein; higher = weaker binding; RNA-MaP array; FMN 200 µM where present
Procedure, shortened: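 Each design was made on Illumina sequencing-chip clusters by stalled E. coli RNA polymerase and titrated with SNAP-549-labelled MS2 coat protein from 0.7 or 1.5 nM, doubling to 3 µM, in the absence and then the presence of constant ligand. The buffer was 100 mM Tris-HCl pH 7.5, 80 mM KCl, 4 mM MgCl2, BSA, DTT, yeast tRNA and Tween-20. The apparent Kd is the median of filtered per-cluster fits of binding curves, with green signal normalised to red-channel RNA signal and control-cluster median Fmax.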

[1] = designed as: OFF switch for flavin mononucleotide, no ligand
[2] = ligand present: flavin mononucleotide, designed as: OFF switch for flavin mononucleotide
[3] = designed as: ON switch for flavin mononucleotide, no ligand
[4] = ligand present: flavin mononucleotide, designed as: ON switch for flavin mononucleotide

| Sequence | apparent Kd [1] [nM] | apparent Kd [2] [nM] | apparent Kd [3] [nM] | apparent Kd [4] [nM] |
| --- | --- | --- | --- | --- |
| CUUUAGUCAGGAUAUACAUGAGGAUCACCCAUGUAAAAUUUUAAUUUAAUUUUAAGGUGUAGAAGGGACCACCC | 33.4 | 29.3 |  |  |
| CUUUGAUGAGGAUAUCGAGGUUAGUACAUGAGGAUCACCCAUGUUAUCCAGGUGUCGGAUCGAGAAGGUAUUGGAC |  | 17.5 |  |  |
| CUUUUGGGAGGAUAUUAGUAGUAAAUAAAUAAAAUUACUACUGAGAAGGCACAUGAGGAUCACCCAUGUUCCUC | 17.9 | 26.1 |  |  |
| CUUUUGUGAGGAUAUCAGGUGUGCUAGCGUACUGGUACAUCUGAGAAGGCACAUGAGGAUCACCCAUGUUCCUC | 42.2 | 238 |  |  |
| CUUUUGUGAGGAUAUCAGUAGUAAAAAAAUAAUAUUACUACUGAGAAGGCACAUGAGGAUCACCCAUGUUCCUC | 36 | 276 |  |  |
| CUUUUGUGAGGAUAUCAGUAGUAAAAUAAUAAAUAUACUACUGAGAAGGCACAUGAGGAUCACCCAUGUUCCUC | 37.8 | 233 |  |  |
| CUUUUGUGAGGAUAUCAGUAGUAAAUAAAUAAAAUUAAUACUGAGAAGGCACAUGAGGAUCACCCAUGUUCCUC | 33.1 | 162 |  |  |
| CUUUUGUGAGGAUAUCAGUAGUAAAUAAAUAAAUUUACUACUGAGAAGGCACAUGAGGAUCACCCAUGUUCCUC | 39.1 | 292 |  |  |
| CUUUUGUGAGGAUAUCAGUAGUAAUAAAAUAAAAUAACUACUGAGAAGGCACAUGAGGAUCACCCAUGUUCCUC | 32 | 145 |  |  |
| CUUUUGUGAGGAUAUCAGUAGUAAUACAAUAGUAUUACUGCUGAGAAGGCACAUGAGGAUCACCCAUGUUCCUC | 59.9 | 284 |  |  |
| CUUUUGUGAGGAUAUCAGUAGUAUAAAAUAAAAUAUACUACUGAGAAGGCACAUGAGGAUCACCCAUGUUCCUC | 38.3 | 263 |  |  |
| CUUUUGUGAGGAUAUUAGUAGUAAACGAACAAAAUUAUUACUGAGAAGGCACAUGAGGAUCACCCAUGUUCCUC | 46 | 575 |  |  |
| CUUUUGUGAGGAUAUUAGUAGUAAAUAAAUAAAUUUACUACUGAGAAGGCACAUGAGGAUCACCCAUGUUCCUC | 36.7 | 328 |  |  |
| CUUUUGUGAGGAUAUUCGUAGUAGAUAAAUAAAACUAUUACGGAGAAGGCACAUGAGGAUCACCCAUGUUCCUU | 16.7 | 54.5 |  |  |
| CUUUUGUGAGGAUAUUCGUAGUAGGUAAAUAAAACUAUUACGGAGAAGGCACAUGAGGAUCACCCAUGUUCCUU | 18.1 | 54.2 |  |  |
| GAAAACAGAGGAUAUACAUAAGCUAGACGAAAGUCUAGCAAACAUGAGGAUCACCCAUGUAGAAGGCUGAAGAA | 37.6 | 36.3 |  |  |
| GAAAACAGAGGAUAUACAUGAUUAUGACGAAAGUCAUAAAAACAUGAGGAUCACCCAUGUAGAAGGCUGAAGAA | 185 | 201 |  |  |
| GAAAACGGAGAGGAUAUUUGAGAUCAAAGCUCCAAAGAAGGCUCCACAUGAGGAUCACCCAUGUGGUCUUCAAA | 13.5 | 111 |  |  |
| GAAAUACAUGAGGAUCACCCAUGUGAGGAUAUGCUAUGGAAAUAAAAAAUAAAACAUAGCAGAAGGUACAAAAG | 71.5 | 106 |  |  |

| Sequence | apparent Kd [1] [nM] | apparent Kd [2] [nM] | apparent Kd [3] [nM] | apparent Kd [4] [nM] |
| --- | --- | --- | --- | --- |
| GAAAUGAUGAUAGGAUAUCCACAGACAUGAGGAUCACCCAUGUUUAUGGGACGAAUCCUUGUGCAGGAGAAGGAUCGUCACUAU | 64.7 | 39.5 |  |  |
| GAACCUCUUGUGAGGAUAUGCUGUUGAACGAGCUUGCAGAAGGCACAUGAGGAUCACCCAUGUCUCUUCUGGGU | 20.4 | 28.2 |  |  |
| GAACGUGACAUGAGGAUCACCCAUGUUGCCUGAGCCAGGUCGUAGGAUAUCCUGUUGAUUAAUUUGGAGAAGGGCGACUGGGAG |  |  | 46.5 | 18.3 |
| GAACGUGAGACGACCGUGGGUACAUGAGGAUCACCCAUGUGCAGAAGGCGAAUAUGACGAUGUGUCGAGGAUAUGCACAGCUCA | 22.4 | 97.6 |  |  |
| GAACUAAAGCAUAGCUUUAGUCGUACAUGAGGAUCACCCAUGUAGGAUAUGGUAGGCAUAGCUUACUAGAAGGAUAGAGUGAUC | 294 | 82.4 |  |  |
| GAAGAACAUGAGGAUCACCCAUGUGAUUCGCAUGUAGGAUAUGGGCACGCGCCCGCGUGUCUAGAAGGACAGGCUA |  |  | 69.3 | 109 |
| GAAGCAUGCAUUAACAUGAGGAUCACCCAUGUGAAAACACGUGAGGAUAUCGAUCUGAAGAAGAUCGAGAAGGCACCGUGCUAA |  |  | 8.87 | 7.62 |
| GAAGCGCUUGACAUGAGGAUCACCCAUGUUAGAUUGUUAUGUCAGGAUAUAGUCUAGAAACUAGACUAGAAGGGAUAUGCUUCU |  |  | 300 | 43.1 |
| GAAGUUAGAGGAUAUACAUGAGGAUCACCCAUGUGUGAAGUUAACUUUGUAUAUUAAUGUAGAAGGCUAACUUC | 42.5 | 118 |  |  |
| GAAGUUGGUAGGCCCUCGGAACAUGAGGAUCACCCAUGUAAGGAGGAUAUGCCCGGUACCCGCUGGCAGAAGGCCUUAUAAGAA | 11.1 | 68.8 |  |  |
| GAAUAAUUGAUCCUUUUUUAUUACAUGAGGAUCACCCAUGUGCAGGAUAUCGAUUGUUUUAGUUUCGAGAAGGGCAAGAACUGU | 219 | 255 |  |  |
| GAAUACACCCGACGGGUGUCCGGCAAGGAUAUGAUGAGGGCGAUGCUACAUGAGGAUCACCCAUGUCAGAAGGUGCCCUCCAGG | 6.59 | 7.19 |  |  |
| GAAUGUAAAGAGAAGGGCUACUGGUUGAAACCUGCGGCCUCUGGAACAUGAGGAUCACCCAUGUAGCAGGAUAUCUUUGCGUCA | 192 | 29.5 |  |  |
| GAAUUAAAGAUCCAAUUUUACAACAUGAGGAUCACCCAUGUGCAGGAUAUCGUGUGUUUUAUAUUCGAGAAGGGCAAAUACAUU | 100 | 187 |  |  |
| GACAAGGGAGGAUAUGCACAAGGGAUAUCUGACAUGCCGUUACAUGAGGAUCACCCAUGUAGAAGGCCCGAAUA | 13.7 | 35.3 |  |  |
| GACACGUAAGGAUAUUGAGGGUAGAUGUGAGUCUAGCCCGGCAAGAAGGUACAUGAGGAUCACCCAUGUCCCGG | 13.6 | 17 |  |  |
| GACACUAGUGUUAGGAUAUGUGUGAGGGACCGCAAACAGAAGGAACAUGAGGAUCACCCAUGUGAUGGUUCUGA | 21.5 | 20.4 |  |  |
| GACAGACAUGAGGAUCACCCAUGUACAAACGUACAAGGAUAUGUGUGGAAACCGUACUAUACAGAAGGUGUCUGUC |  |  | 121 | 151 |
| GACAUACAUGAGGAUCACCCAUGUACAGACGUACAAGGAUAUGUGUGGAAACCGUACUAUACAGAAGGUGUUUGUC |  |  | 73.1 | 33.9 |

| Sequence | apparent Kd [1] [nM] | apparent Kd [2] [nM] | apparent Kd [3] [nM] | apparent Kd [4] [nM] |
| --- | --- | --- | --- | --- |
| GACAUACAUGAGGAUCACCCAUGUUCAAACGGGCAAGGAUAUGUGUGGAAACCAUACUAUACAGAAGGUGUCUGUC |  |  | 28.4 | 18.7 |
| GACAUGAGGAUCACCCAUGUCCAACCAGAAGGCCAGGAAUCGGACCCGAGUAUCGGGUUCGAGAUGGAGGAUAUGGGCGCCGAA |  |  | 75.1 | 33.7 |
| GACCCUAAUGAGAAGGUGUGUAUAAAUUAUAUACAAGGAUAUCGGUCGAGCGUGUUGACAUGAGGAUCACCCAUGUUGAGGGUU |  |  | 26.8 | 10.4 |
| GACCGAUAGUCAGGAUAUGCAUGGUUAGUUGAUUACAUGAGGAUCACCCAUGUAGAAGGGACUUUGGCGAAAUCCGUGAUGCGU | 44.1 | 115 |  |  |
| GACCUGAGUAAUAAUGUAGAAAUACAUGAGGAUCACCCAUGUAAGGAUAUGCAGUGGAAUACACUGCAGAAGGUACAUCUCAGG | 16.6 | 29.6 |  |  |
| GACGGUGAUGUAGGAUAUACGCUGGAAUACAGCGUAGAAGGACAUGAGGAUCACCCAUGUAGAGUGUCUCCAAAUAACACCGUC | 43.5 | 284 |  |  |
| GACUAGGCAGGAUAUACAUGAGGAUCACCCAUGUGUCUGCGUUAAGCACGUGAAGACGGUAGAAGGGCCUACAC | 14.4 | 18.1 |  |  |
| GACUCGAAUGUAGGAUAUGCUGAGGAUAACUCAGCAGAAGGACAUGAGGAUCACCCAUGUAAAUGAGUGAAUAAUAAACGAGUC | 1400 | 129 |  |  |
| GAGAAGAGGGAAGGAUAUACAUGAGGAUCACCCAUGUAGAUAGGUUUAAUAGGUUGUUGUUGUUUGUAGAAGGUCCGGUUUGUU | 18 | 16.8 |  |  |
| GAGAAGUCAGGAUAUCCAUGGCGGCACUUGCGUGGUGGCGUGGAGAAGGGACAUGAGGAUCACCCAUGUAAAGC | 54 | 34.9 |  |  |
| GAGAGACAUGAGGAUCACCCAUGUAGAAUAGAACAAGGAUAUGUGGAAGGCGGAGGAGAGACAGAAGGUGUAGGAG |  |  | 108 | 52.9 |
| GAGAGAGGGUGAGGAUAUUUAGUGAUAAUGAUAAGAGAAGGCACAGACAUGAGGAUCACCCAUGUGGGAAUAAUCCAGAGAGAG |  |  | 298 | 290 |
| GAGAGAUAGUAGGAUAUUCUGUACGGGUGACCAGGAGAAGGACUAACAUGAGGAUCACCCAUGUGGCUGGUCAU | 15.9 | 16.2 |  |  |
| GAGAGCCGCGAAGGAUAUACAUCCGUGACCGUCAACAUGAGGAUCACCCAUGUAGAAGGUCGCUGCCUCUUGACAACUGACAAG | 5.16 | 18.4 |  |  |
| GAGAUUUUGUAAGGAUAUACUCUGUGAUGAAGAGUAGAAGGUACUUACAUGAGGAUCACCCAUGUUUAACGAGAUACUAAUCGU |  |  | 57 | 23.3 |
| GAGCCCGAUGAGAAGGGUUACAUGAGGAUCACCCAUGUCGACCUUGGCGUAACAGGAUAUCAUCGAGCUCUGUGCGUUGACCCA | 25.5 | 132 |  |  |
| GAGCCCGUCGAGGAUAUACACCAUAUAUGGCUUGUAGAAGGUGACACAUGAGGAUCACCCAUGUUUGUGGUACA | 63.2 | 35 |  |  |
| GAGCCUCCGUAGAAGGCCGCGGAAUUCGAACGCGGAGGAUAUACAUGAGGAUCACCCAUGUGAAAGUGGAAAGAUAAAACGCUU | 12.4 | 30.4 |  |  |
